The record followed here is ChEMBL document CHEMBL3600302, “A Ligand-Based Drug Design. Discovery of 4-Trifluoromethyl-7,8-pyranocoumarin as a Selective Inhibitor of Human Cytochrome P450 1A2” (J Med Chem, 2015).

Bounds are passed on as bounds.

Data set [1] addresses T1, Cytochrome P450 1A1 (Homo sapiens, UniProt P04798).
T1 sequence (P04798 whole entry): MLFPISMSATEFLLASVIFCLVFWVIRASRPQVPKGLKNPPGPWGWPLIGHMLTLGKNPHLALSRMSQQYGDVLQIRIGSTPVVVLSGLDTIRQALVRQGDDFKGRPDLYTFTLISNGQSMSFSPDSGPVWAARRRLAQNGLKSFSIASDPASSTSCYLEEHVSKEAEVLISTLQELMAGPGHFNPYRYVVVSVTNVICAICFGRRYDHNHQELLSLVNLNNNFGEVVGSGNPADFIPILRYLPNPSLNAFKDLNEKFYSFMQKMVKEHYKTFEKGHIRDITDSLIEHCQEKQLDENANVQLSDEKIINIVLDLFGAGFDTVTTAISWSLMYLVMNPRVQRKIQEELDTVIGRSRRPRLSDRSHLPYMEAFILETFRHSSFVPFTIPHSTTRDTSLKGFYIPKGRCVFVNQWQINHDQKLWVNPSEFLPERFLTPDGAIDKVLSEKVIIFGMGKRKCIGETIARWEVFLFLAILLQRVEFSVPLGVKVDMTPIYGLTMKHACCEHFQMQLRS
Briefly: Inhibition of human microsomal CYP1A1-dependent ethoxyresorufin-O-deethylase activity by spectrofluorimetric analysis in presence of NADPH regenerating solution. The method, boiled down:
(§1)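 Microsomal P450 (final 5 nM) in 0.1 M potassium phosphate pH 7.6 with MgCl2 at 37 °C. Substrate final 5 µM: ethoxyresorufin for 1A1/1B1, methoxyresorufin for 1A2. […] Ki was taken as the x-intercept of Dixon plots (1/v0 vs [I]). Mean ± SD of three independent experiments. Selectivity ratios are ratios of these Ki.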

Data set [2] concerns the target T2, Cytochrome P450 1A2 (Homo sapiens, UniProt P05177).
T2 sequence (P05177 whole entry): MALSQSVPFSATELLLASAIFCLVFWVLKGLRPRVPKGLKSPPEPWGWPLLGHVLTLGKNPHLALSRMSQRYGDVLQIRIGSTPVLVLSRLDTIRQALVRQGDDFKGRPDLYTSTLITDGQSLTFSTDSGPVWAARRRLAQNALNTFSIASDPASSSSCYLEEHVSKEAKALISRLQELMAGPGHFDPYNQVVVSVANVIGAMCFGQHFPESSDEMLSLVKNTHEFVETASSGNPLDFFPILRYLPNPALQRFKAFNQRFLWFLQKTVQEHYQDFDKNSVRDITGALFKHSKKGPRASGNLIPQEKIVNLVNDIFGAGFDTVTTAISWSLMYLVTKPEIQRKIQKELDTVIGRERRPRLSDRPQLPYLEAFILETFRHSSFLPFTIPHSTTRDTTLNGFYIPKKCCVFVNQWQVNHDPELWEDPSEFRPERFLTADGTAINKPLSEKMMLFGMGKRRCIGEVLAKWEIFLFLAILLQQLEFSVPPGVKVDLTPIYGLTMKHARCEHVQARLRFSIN
Briefly: Inhibition of human microsomal CYP1A2-dependent methoxyresorufin-O-demethylase activity by spectrofluorimetric analysis in presence of NADPH regenerating solution. The method, boiled down:
(§2)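 Microsomal P450 (final 5 nM) in 0.1 M potassium phosphate pH 7.6 with MgCl2 at 37 °C. Substrate final 5 µM: ethoxyresorufin for 1A1/1B1, methoxyresorufin for 1A2. Ki was taken as the x-intercept of Dixon plots (1/v0 vs [I]). Mean ± SD of three independent experiments. Selectivity ratios are ratios of these Ki.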

Data set [3] addresses T3, Cytochrome P450 1B1 (Homo sapiens, UniProt Q16678).
T3 sequence (Q16678 whole entry): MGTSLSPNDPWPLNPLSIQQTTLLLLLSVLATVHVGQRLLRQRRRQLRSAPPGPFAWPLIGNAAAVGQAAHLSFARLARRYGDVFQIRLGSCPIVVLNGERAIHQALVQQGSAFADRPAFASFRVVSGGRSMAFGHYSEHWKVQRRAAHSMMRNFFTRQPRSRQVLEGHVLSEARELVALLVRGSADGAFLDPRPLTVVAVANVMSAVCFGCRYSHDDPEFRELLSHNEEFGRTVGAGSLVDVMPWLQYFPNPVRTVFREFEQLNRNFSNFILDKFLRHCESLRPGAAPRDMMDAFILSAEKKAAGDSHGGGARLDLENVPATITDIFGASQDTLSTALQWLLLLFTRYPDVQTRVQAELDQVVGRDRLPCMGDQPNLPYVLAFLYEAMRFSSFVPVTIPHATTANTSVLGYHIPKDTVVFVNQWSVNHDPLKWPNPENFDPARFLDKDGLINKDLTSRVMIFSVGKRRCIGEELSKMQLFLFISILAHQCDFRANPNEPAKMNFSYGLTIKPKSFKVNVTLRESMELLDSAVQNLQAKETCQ
Briefly: Inhibition of human microsomal CYP1B1-dependent ethoxyresorufin-O-deethylase activity by spectrofluorimetric analysis in presence of NADPH regenerating solution. Summed up:
as §2

For data set [4], the species on record is Homo sapiens. Briefly: Selectivity ratio of Ki for human microsomal CYP1A1 to Ki for human microsomal CYP1A2. The method, boiled down:
as §1

The species entered for data set [5] is Homo sapiens. The experiment in a line: Selectivity ratio of Ki for human microsomal CYP1B1 to Ki for human microsomal CYP1A2. Summed up:
as §1

Data set [6] has as its target T1, Cytochrome P450 1A1. The experiment in a line: Inhibition of human microsomal CYP1A1-dependent ethoxyresorufin-O-deethylase activity at 10 nM measured over 6 mins by spectrofluorimetric analysis in absence of NADPH regenerating solution. The conditions noted are these: 0.1 h, 0.01 µM. The method, boiled down:
(§3)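 Microsomal P450 in 0.1 M potassium phosphate pH 7.6 with MgCl2 and 10 nM inhibitor in DMSO, 2 mL final. Preincubated 5 min at 37 °C either with NADPH-regenerating solution, or without it, with NADPH then added at start. Reaction started with ethoxyresorufin (final 5 µM). Resorufin formation followed 6 min at 37 °C.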

The target of data set [7] is T3, Cytochrome P450 1B1. The experiment in a line: Inhibition of human microsomal CYP1B1-dependent ethoxyresorufin-O-deethylase activity at 10 nM measured over 6 mins by spectrofluorimetric analysis in absence of NADPH regenerating solution. The conditions noted are these: 0.1 h, 0.01 µM. Summed up:
as §3

The target in data set [8] is T1, Cytochrome P450 1A1. Briefly: Inhibition of human microsomal CYP1A1-dependent ethoxyresorufin-O-deethylase activity at 10 nM preincubated for 5 mins followed by NADPH regenerating solution and substrate addition measured over 6 mins by spectrofluorimetric analysis. As to conditions: 0.1 h, 0.01 µM; call rule not given here. The method, boiled down: as §3
Data set [9] has as its target T3, Cytochrome P450 1B1. Briefly: Inhibition of human microsomal CYP1B1-dependent ethoxyresorufin-O-deethylase activity at 10 nM preincubated for 5 mins followed by NADPH regenerating solution and substrate addition measured over 6 mins by spectrofluorimetric analysis. As to conditions: 0.1 h, 0.01 µM. The method, boiled down:
as §3

Data set [10] addresses T4, CYP1A2 (Homo sapiens, UniProt P05177).
T4 sequence (P05177 whole entry): T2 sequence (P05177 whole entry)
The experiment in a line: (§4) Time-dependent inhibition of human microsomal CYP1A2-dependent methoxyresorufin-O-demethylase activity by spectrofluorimetric analysis in presence of NADPH regenerating solution. The conditions noted are these: human microsomal CYP1A2, probe methoxyresorufin (O-demethylation). The method, boiled down: (§5)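 1A2 MROD run with NADPH at 0.0125, 0.025, 0.05 and 0.1 µM inhibitor, product monitored continuously over 6 min. Activity at different times came from first derivatives of product curves, expressed as % of control remaining. KI and limiting kinact were derived from the resulting linear plot.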

For data set [11], the target named is T2, Cytochrome P450 1A2. The experiment in a line: Inhibition of human microsomal CYP1A2-dependent methoxyresorufin-O-demethylase activity at 10 nM measured over 6 mins by spectrofluorimetric analysis in absence of NADPH regenerating solution. As to conditions: 0.1 h, 0.01 µM.
For data set [12], the target named is T4, CYP1A2. The experiment in a line: Inhibition of human microsomal CYP1A2-dependent methoxyresorufin-O-demethylase activity at 10 nM preincubated for 5 mins followed by NADPH regenerating solution and substrate addition measured over 6 mins by spectrofluorimetric analysis relative to control. The conditions noted are these: human microsomal CYP1A2, probe methoxyresorufin (O-demethylation).

The target of data set [13] is T2, Cytochrome P450 1A2. The experiment in a line: Inhibition of CYP1A2-dependent methoxyresorufin-O-demethylase activity in human HepG2 cells at 10^-5 M preincubated for 24 hrs followed by substrate addition measured at 10, 30, 60 mins by fluorescence assay. The data set is classed as cell-based. As to conditions: hepg2, 1 h, 10 µM. Summed up:
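HepG2 cells (DMEM, 10% FBS) were plated at 2 × 10^5 per well overnight. They were exposed 24 h to compound (final 10^-4 to 10^-7 M) in DMSO, with βNF 10^-5 M as positive control. Cells were PBS-washed and given medium with 5 × 10^-6 M methoxyresorufin. Resorufin fluorescence (ex 535/em 585 nm) was read at 10, 30 and 60 min. Triplicate, three independent runs, unpaired t test versus DMSO.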

The target in data set [14] is T2, Cytochrome P450 1A2. The data set is described as §4. The method, boiled down: as §5
Data set [15] addresses T5, Aryl hydrocarbon receptor (Homo sapiens, UniProt P35869).
T5 sequence (P35869 whole entry): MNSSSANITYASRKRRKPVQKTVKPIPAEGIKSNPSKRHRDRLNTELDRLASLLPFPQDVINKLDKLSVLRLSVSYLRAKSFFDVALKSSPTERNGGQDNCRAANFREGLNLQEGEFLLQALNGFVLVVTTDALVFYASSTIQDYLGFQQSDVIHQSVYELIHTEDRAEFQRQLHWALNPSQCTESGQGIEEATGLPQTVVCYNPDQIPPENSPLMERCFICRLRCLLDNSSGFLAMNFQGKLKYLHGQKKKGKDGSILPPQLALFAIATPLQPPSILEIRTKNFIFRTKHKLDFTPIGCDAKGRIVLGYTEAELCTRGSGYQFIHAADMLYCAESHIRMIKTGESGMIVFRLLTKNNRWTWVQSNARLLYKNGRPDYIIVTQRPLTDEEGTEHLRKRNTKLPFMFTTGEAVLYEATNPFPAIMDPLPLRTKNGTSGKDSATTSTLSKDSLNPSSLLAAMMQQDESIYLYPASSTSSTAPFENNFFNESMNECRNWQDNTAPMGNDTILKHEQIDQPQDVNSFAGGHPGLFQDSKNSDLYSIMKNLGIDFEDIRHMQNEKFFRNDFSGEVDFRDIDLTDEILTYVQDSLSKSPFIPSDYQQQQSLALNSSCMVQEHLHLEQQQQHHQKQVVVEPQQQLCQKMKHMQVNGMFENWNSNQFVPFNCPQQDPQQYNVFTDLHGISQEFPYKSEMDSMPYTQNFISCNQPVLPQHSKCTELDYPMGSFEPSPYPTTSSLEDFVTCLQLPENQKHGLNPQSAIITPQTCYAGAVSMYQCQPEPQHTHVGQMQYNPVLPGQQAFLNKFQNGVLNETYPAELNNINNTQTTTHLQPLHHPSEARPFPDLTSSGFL
The experiment in a line: Activation of human AhR expressed in Saccharomyces cerevisiae MYA-3637 assessed as upregulation of cytochrome P450 expression at <10^-6 M by LacZ reporter assay. It counts as ADME. The method, boiled down:
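Yeast with integrated human AhR (GAL promoter) and lacZ reporter plasmid, grown on tryptophan-free synthetic minimal medium with galactose instead of glucose. Compounds in DMSO (1% v/v final) added to overnight culture in quadruplicate and left until next day. Abs600 read, then lysis buffer with sarcosyl, DTT and ONPG added. Abs405/Abs600 taken as activation. 10^-8 M βNF positive control. At least three repeats.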
(In a reporter assay the amount or activity of a reporter protein is the signal.)

Data set [16] concerns the target T2, Cytochrome P450 1A2. Briefly: Inhibition of CYP1A2-dependent methoxyresorufin-O-demethylase activity in human HepG2 cells at > 10^-6 M preincubated for 24 hrs followed by substrate addition measured at 10, 30, 60 mins by fluorescence assay. The data set is classed as cell-based. The conditions noted are these: hepg2, 1 h. The method, boiled down:
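HepG2 cells (DMEM, 10% FBS, 37 °C, 5% CO2), 2 × 10^5 per well, plated overnight. Exposed 24 h to compound at final 10^-4 to 10^-7 M in DMSO. 10^-5 M βNF positive control, DMSO blank. Then washed with PBS and given medium with 5 × 10^-6 M methoxyresorufin. Resorufin fluorescence (ex 535/em 585 nm) read at 10, 30, 60 min. Triplicate, three independent experiments, unpaired t test.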

A further data set relates to HepG2. The experiment in a line: Cytotoxicity against human HepG2 cells assessed as cell viability up to 10^-5 M after 72 hrs by MTT assay. The data set is classed as cell-based. The conditions noted are these: hepg2, 72 h. (Formazan colour is commonly taken as a measure of viable cells.)

In general, Ki refers to a dissociation constant, usually derived from enzyme kinetics or from competition with a known ligand. Broadly, the kinact is the maximal first-order rate at which the target is inactivated. In general, inhibition refers to the drop in the measured response relative to a control, in per cent. On to `Cc1cc2c(cc(O)c3c(=O)cc(-c4ccccc4)oc32)o1`, for which the inhibition constant (Ki) at Cytochrome P450 1A1 [1] was 470 nM; on Cytochrome P450 1A2 [2] it was 44 nM; at Cytochrome P450 1B1 [3], 100 nM. Also, the Ratio Ki in the data set filed under Homo sapiens [4] was 11; in the data set filed under Homo sapiens [5], 2.3. For the same compound, the “inhibition (INH)” value on Cytochrome P450 1A1 [6] is listed as “Not Active”; against Cytochrome P450 1B1 [7] it was “Not Active”; against Cytochrome P450 1A1 [8] it was “Not Active”; against Cytochrome P450 1B1 [9], “Not Active”; against Cytochrome P450 1A2 [11], “Active”. Also, the kinact on CYP1A2 [10] was 0.00433 s⁻¹. In addition, the inhibition at 0.1 h, 0.01 µM at CYP1A2 [12] was more than 90%.
For `O=c1cc(-c2ccccc2)oc2ccc3ccccc3c12` [BETA-NAPHTHOFLAVONE], at Cytochrome P450 1A2 [13], the “inhibition (INH)” value is listed as “Not Active”.
In the case of `O=c1cc(C(F)(F)F)c2ccc3c(c2o1)C=CCO3`, the Ki worked out at 60600 nM on Cytochrome P450 1A1 [1], 390 nM at Cytochrome P450 1A2 [2] and 20400 nM on Cytochrome P450 1B1 [3]. Further, the figures for the Ratio Ki in the data set filed under Homo sapiens [4] and in the data set filed under Homo sapiens [5] were 155 and 52, respectively. At Cytochrome P450 1A2 [14], the TDI entry is on record as “Not Active”. In addition, the values for the Activity result (in [15]; with HepG2) were “Not Active” and “Non-toxic”, respectively. On Cytochrome P450 1A2 [16], the “inhibition (INH)” value is reported as “Active”.
